Assay results taken from ChEMBL document CHEMBL2407032, “Structural modification of pantothenamides counteracts degradation by pantetheinase and improves antiplasmodial activity” (ACS Med Chem Lett, 2013).

Key:
Plasmodium falciparum [1] = experiment: Antiplasmodial activity against intraerythrocytic Plasmodium falciparum 3D7 infected in human erythrocytes in fresh RPMI-1640 culture medium assessed as parasite growth inhibition after 96 hrs by microscopic analysis; assay type: functional, organism-based; conditions: 3D7, 96 h
Outline: (§1)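 3D7 parasites in erythrocytes, started mostly at ring stage, grown 96 h in freshly prepared Albumax-complete RPMI (pantetheinase active) with 1 μM pantothenic acid. IC50 from concentration-response. Mean ± SEM (or range/2) of at least two independent experiments, each in triplicate.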

pantetheinase = experiment: Drug metabolism of the compound assessed as compound hydrolysis at 200 uM after 10 mins by fluorescence assay in presence of recombinant human pantetheinase; assay type: physicochemical; conditions: read-out: Drug metabolism
Plasmodium falciparum [2] = experiment: Antiplasmodial activity against intraerythrocytic Plasmodium falciparum 3D7 infected in human erythrocytes in fresh RPMI-1640 culture medium assessed as parasite growth inhibition after 96 hrs by microscopic analysis in presence of pantetheinase; assay type: functional, organism-based; conditions: 3D7, 96 h; outline: as §1
Plasmodium falciparum [3] = experiment: Antiplasmodial activity against intraerythrocytic Plasmodium falciparum 3D7 infected in human erythrocytes in heat treated RPMI-1640 culture medium assessed as parasite growth inhibition after 96 hrs by microscopic analysis; assay type: functional, organism-based; conditions: 3D7, 96 h
Outline: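 3D7 ring-stage-initiated cultures in erythrocytes, grown 96 h in aged Albumax-complete RPMI. The medium was heat-treated for a prolonged time to reduce pantetheinase activity and held 1 μM pantothenic acid. IC50 from concentration-response. Mean ± SEM (or range/2) of at least two independent experiments, each in triplicate.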

Jurkat = experiment: Cytotoxicity against human Jurkat cells after 96 hrs by SYBR green assay in presence of pantothenic acid; assay type: cell-based
Outline: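 Human leukemic T-cell line grown 96 h in medium with 1 μM pantothenic acid. IC50 from concentration-response profiles. Means ± SEM of three independent experiments performed in triplicate.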

[4] = Selectivity index, ratio of IC50 for human Jurkat cells to IC50 for intraerythrocytic Plasmodium falciparum 3D7 infected in human erythrocytes in fresh RPMI-1640 culture medium; assay type: toxicity, cell-based; conditions: read-out: Ratio IC50

SMILES	IC50 (Plasmodium falciparum [1])	metabolised at 10 min, 200 µM (pantetheinase)	IC50 (Plasmodium falciparum [2])	IC50 (Plasmodium falciparum [3])	IC50 (Jurkat)	selectivity ratio [4]
CC(C)(CO)[C@@H](O)C(=O)NCCC(=O)NCC1CC1	149 µM	–	–	–	–	–
CCCCNC(=O)CNC(=O)[C@H](O)C(C)(C)CO	5.3 µM	25%	–	–	–	–
CC(C)(CO)[C@@H](O)C(=O)NCCCC(=O)NCc1ccc(C(F)(F)F)cc1	–	5%	–	–	–	–
CC(C)(CO)[C@@H](O)C(=O)NCCCC(=O)NCc1ccc(OC(F)(F)F)cc1	6.3 µM	5%	> 200 µM	4.9 µM	–	–
CC(C)CCNC(=O)CNC(=O)[C@H](O)C(C)(C)CO	12 µM	5%	–	–	–	–
CCCNC(=O)CCNC(=O)[C@H](O)C(C)(C)CO	199 µM	–	–	–	–	–
COc1ccc(CNC(=O)CCCNC(=O)[C@H](O)C(C)(C)CO)cc1	9.5 µM	5%	> 200 µM	10 µM	–	–
CC(C)(CO)[C@@H](O)C(=O)NCC(=O)NCc1ccccc1	122 µM	5%	> 200 µM	127 µM	–	–
CN(C)c1cccc2c(S(=O)(=O)NCCCCCNC(=O)CNC(=O)[C@H](O)C(C)(C)CO)cccc12	155 µM	5%	157 µM	–	–	–
CC(C)(CO)[C@@H](O)C(=O)NCC(=O)NCC1CC1	6.4 µM	5%	183 µM	–	–	–
CCCCCCCNC(=O)CCNC(=O)[C@H](O)C(C)(C)CO	> 200 µM	–	–	–	–	–
CC(C)(CO)[C@@H](O)C(=O)NCCC(=O)NCc1ccc2c(c1)OCO2	144 µM	–	–	–	–	–
CC(C)(CO)[C@@H](O)C(=O)NCCC(=O)NCc1ccc(OC(F)(F)F)cc1	> 200 µM	–	–	136 µM	–	–
CCSCCNC(=O)CNC(=O)[C@H](O)C(C)(C)CO	10 µM	5%	200 µM	11 µM	–	–
CCCCCCCNC(=O)CCCNC(=O)[C@H](O)C(C)(C)CO	11 µM	5%	–	–	–	–
COc1ccc(CNC(=O)CNC(=O)[C@H](O)C(C)(C)CO)cc1	26 µM	5%	189 µM	71 µM	–	–
CC(C)(CO)[C@@H](O)C(=O)NCCCC(=O)NCc1cccc(C(F)(F)F)c1	–	5%	–	–	–	–
CC(C)(CO)[C@@H](O)C(=O)NCC(=O)NCc1ccc(C(F)(F)F)cc1	48 µM	5%	57 µM	45 µM	–	–
CC(C)CNC(=O)CCCNC(=O)[C@H](O)C(C)(C)CO	11 µM	5%	–	–	–	–
COc1cccc(CNC(=O)CCCNC(=O)[C@H](O)C(C)(C)CO)c1	21 µM	5%	> 200 µM	22 µM	–	–
CC(C)(CO)[C@@H](O)C(=O)NCCC(=O)NCc1ccc(C(F)(F)F)cc1	107 µM	–	–	117 µM	–	–
CCSCCNC(=O)CCNC(=O)[C@H](O)C(C)(C)CO	87 µM	–	–	0.28 µM	–	–
CC(C)CCNC(=O)CCCNC(=O)[C@H](O)C(C)(C)CO	8.9 µM	5%	–	–	–	–
CC(C)(CO)[C@@H](O)C(=O)NCC(=O)NCc1cccc(C(F)(F)F)c1	89 µM	5%	177 µM	116 µM	–	–
COc1cccc(CNC(=O)CNC(=O)[C@H](O)C(C)(C)CO)c1	> 200 µM	5%	–	> 200 µM	–	–
CCCCCCNC(=O)CCCNC(=O)[C@H](O)C(C)(C)CO	8 µM	5%	199 µM	14 µM	–	–
CC(C)CCNC(=O)CCNC(=O)[C@H](O)C(C)(C)CO	> 200 µM	–	–	–	–	–
CCCNC(=O)CCCNC(=O)[C@H](O)C(C)(C)CO	13 µM	5%	–	–	–	–

SMILES	IC50 (Plasmodium falciparum [1])	metabolised at 10 min, 200 µM (pantetheinase)	IC50 (Plasmodium falciparum [2])	IC50 (Plasmodium falciparum [3])	IC50 (Jurkat)	selectivity ratio [4]
CCCCCNC(=O)CNC(=O)[C@H](O)C(C)(C)CO	7 µM	5%	142 µM	14 µM	–	–
CC(C)(CO)[C@@H](O)C(=O)NCCCC(=O)NCc1ccc2c(c1)OCO2	2.4 µM	5%	88 µM	–	23 µM	9
CSCCCNC(=O)CNC(=O)[C@H](O)C(C)(C)CO	38 µM	5%	–	–	–	–
COc1cccc(CNC(=O)CCNC(=O)[C@H](O)C(C)(C)CO)c1	> 200 µM	–	–	> 200 µM	–	–
CN(C)c1cccc2c(S(=O)(=O)NCCCCCNC(=O)CCCNC(=O)[C@H](O)C(C)(C)CO)cccc12	–	5%	–	–	–	–
CCCCNC(=O)CCCNC(=O)[C@H](O)C(C)(C)CO	11 µM	25%	–	–	–	–
CCCCCCCNC(=O)CNC(=O)[C@H](O)C(C)(C)CO	46 µM	5%	–	–	–	–
CCCCNC(=O)CCNC(=O)[C@H](O)C(C)(C)CO	> 200 µM	–	–	–	–	–
CC(C)(CO)[C@@H](O)C(=O)NCCC(=O)NCc1cccc(C(F)(F)F)c1	> 200 µM	–	–	156 µM	–	–
CC(C)(CO)[C@@H](O)C(=O)NCCCC(=O)NCC1CC1	12 µM	5%	–	–	–	–
COc1ccc(CNC(=O)CCNC(=O)[C@H](O)C(C)(C)CO)cc1	> 200 µM	–	–	> 200 µM	–	–
CC(C)(CO)[C@@H](O)C(=O)NCCC(=O)NCC1CCCCC1	> 200 µM	–	–	> 200 µM	–	–
CCCCCNC(=O)CCNC(=O)[C@H](O)C(C)(C)CO	182 µM	–	–	7.5 µM	–	–
CC(C)(CO)[C@@H](O)C(=O)NCC(=O)NCc1ccc(OC(F)(F)F)cc1	71 µM	5%	> 200 µM	64 µM	–	–
CC(C)(CO)[C@@H](O)C(=O)NCCC(=O)NCCc1ccccc1	53 µM	–	–	0.02 µM	–	–
CC(C)(CO)[C@@H](O)C(=O)NCC(=O)NCCc1ccccc1	3.4 µM	5%	135 µM	–	53 µM	16
CC(C)(CO)[C@@H](O)C(=O)NCC(=O)NCC1CCCCC1	164 µM	5%	–	140 µM	–	–
CSCCCNC(=O)CCCNC(=O)[C@H](O)C(C)(C)CO	7.7 µM	5%	–	–	–	–
CC(C)(CO)[C@@H](O)C(=O)NCCCC(=O)NCc1ccccc1	6.1 µM	5%	> 200 µM	4.7 µM	–	–
CC(C)CNC(=O)CCNC(=O)[C@H](O)C(C)(C)CO	200 µM	–	–	1.1 µM	–	–
CC(C)CNC(=O)CNC(=O)[C@H](O)C(C)(C)CO	18 µM	5%	–	–	–	–
CSCCCNC(=O)CCNC(=O)[C@H](O)C(C)(C)CO	143 µM	–	–	0.23 µM	–	–
CN(C)c1cccc2c(S(=O)(=O)NCCCCCNC(=O)CCNC(=O)[C@H](O)C(C)(C)CO)cccc12	> 200 µM	–	–	–	–	–
CC(C)(CO)[C@@H](O)C(=O)NCCC(=O)NCc1ccccc1	> 200 µM	–	–	> 200 µM	–	–
CCCCCCNC(=O)CCNC(=O)[C@H](O)C(C)(C)CO	134 µM	–	–	0.55 µM	–	–
CC(C)(CO)[C@@H](O)C(=O)NCC(=O)NCc1ccc2c(c1)OCO2	53 µM	5%	> 200 µM	–	–	–
CCCNC(=O)CNC(=O)[C@H](O)C(C)(C)CO	13 µM	5%	–	–	–	–
